Compound activity from PubChem BioAssay.
CSN inh: CSN deneddylation inhibition | inhibition, % at 12.5 µM | 360,000 tested, 0.38% active | AID 651999 | Purified CSN, SCF-Nedd8-OG deneddylation, fluorescence polarization;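 active = pattern-corrected inhibition above about 35%, with an unprinted fluorescence ratio check between 0.5 and 1.5, limit read from the data, passing the limit was not always enough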
Target sequence (Q92905 whole entry, looked up, one chain of several): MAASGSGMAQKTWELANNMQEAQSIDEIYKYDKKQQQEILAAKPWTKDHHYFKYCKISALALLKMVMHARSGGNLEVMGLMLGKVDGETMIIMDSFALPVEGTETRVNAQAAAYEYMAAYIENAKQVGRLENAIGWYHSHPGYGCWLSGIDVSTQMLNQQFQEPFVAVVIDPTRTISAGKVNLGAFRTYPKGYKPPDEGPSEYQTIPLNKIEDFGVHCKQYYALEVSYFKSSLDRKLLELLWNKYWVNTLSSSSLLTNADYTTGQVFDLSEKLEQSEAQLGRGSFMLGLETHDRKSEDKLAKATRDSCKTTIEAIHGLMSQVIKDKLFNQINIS
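Material: human Csn5 produced in HEK293T cells; Input: enzyme 0.24 nM; Reagent: SCFSkp2-Nedd8OG substrate at 10 nM final; Dosing: 12.5 µM compound; Incubation: 90 min reaction at room temperature; Detection: fluorescence polarization of the substrate; Evaluation: % inhibition of substrate cleavage by Csn5; Control set: substrate-only high control, full reaction low control.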
IDE cell activ: IDE (human) activation, cell-based; AID 493087; activation, % at 5.96 µM; 340,000 tested, 0.073% active; HEK cells, FAbeta-B cleavage, fluorescence polarization; 0% vehicle, 100% cell-free pure enzyme wells;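 active = activation above the mean of all tested compounds plus 3 SD, set per screening campaign, cut at about 17% in these data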
TPT1 inhibitor: C. albicans TPT1 enzyme inhibition. recombinant caTPT1, FP RNA substrate dephosphorylation. inhibition, % at 5 µM. 300,000 tested, 0.81% active. AID 1962;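 active = inhibition above the mean of all tested compounds plus 3 SD, set per screening campaign, cut at about 24% in these data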
Tb MetRS inh: Trypanosoma brucei MetRS inhibition; inhibition, % at 11.9 µM; purified T. brucei MetRS, ATP depletion, Kinase-Glo luminescence; 360,000 tested, 0.4% active;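 active = inhibition above a per-plate cutoff of the control wells' mean inhibition plus 3 SD, cut at about 5.5% in these data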
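assay system = parasite MetRS enzyme | timing = 15 min preincubation, 2 h reaction, all 25 °C | evaluation = percent inhibition relative to median high and low control wells | medium = HEPES buffer containing pyrophosphatase, BSA, spermine, DTT | compound = single dose, 11.9 µM final nominal, 0.9% final DMSO | detection = Kinase-Glo luminescence, ATP depletion format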
HNF4A DNA FP: change in binding of human HNF4 alpha to DNA | P41235 | 360,000 tested, 0.3% active | AID 1224865 | activity change, % at 10 µM | HNF4a-FITC DNA binding, fluorescence polarization, 1 h; in the data active = activity change above about 30%, passing the limit was not always enough
IDE cell inh: inhibitors of human insulin-degrading enzyme in cells; AID 434962; 320,000 tested, 0.41% active; HEK cells, FAbetaB cleavage, fluorescence polarization; P14735; inhibition, % at 5.59 µM;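 active = percent inhibition above the average of all tested compounds plus 3 SD, set per screening campaign, cut at about 16% in these data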;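 also: IDE supplied by intact live HEK cells; FP after avidin binding of uncleaved biotin substrate so inhibition keeps polarization high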
IDE inh confirm: cellular human IDE inhibition, confirmation; 1,200 tested, 51% active; AID 435028; shares compounds with IDE cell inh; HEK cells, FAbetaB cleavage, fluorescence polarization; inhibition, % at 5.59 µM;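 active = mean inhibition across triplicate wells above the cutoff set by the earlier primary insulin-degrading enzyme screen, cut at about 16% in these data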
HEK cytotox: kills HEK cells in IDE inhibitor counter-screen; shares compounds with IDE cell inh; HEK293 cytotoxicity, ATP luminescence; inhibition, % at 5.59 µM; 1,200 tested, 28% active; in the data active = inhibition above about 22%
Hits are given with their value. Shown are actives, neighbours in structure and some others; about 1.7% of the full set was active somewhere.

For COc1ccc(OC)c2c1C(=O)C(Cl)=C(Cl)C2=O the results were CSN inh inactive, IDE cell activ inactive, TPT1 inhibitor inactive, Tb MetRS inh inactive, HNF4A DNA FP inactive, IDE cell inh 22, IDE inh confirm 18 and HEK cytotox 125.
Screening COc1ccc(CCNC(=O)CCCN2C(=O)C(c3ccccc3)Oc3cccnc32)cc1OC (stereo not given) returned CSN inh inactive, IDE cell activ inactive, TPT1 inhibitor inactive, Tb MetRS inh inactive, HNF4A DNA FP inactive and IDE cell inh inactive.
For C=C(C)Cn1c(N2CCN(c3ccc(OC)cc3)CC2)nc2c1c(=O)n(C)c(=O)n2C the results were CSN inh inactive, IDE cell activ inactive, TPT1 inhibitor inactive, Tb MetRS inh inactive, HNF4A DNA FP inactive and IDE cell inh inactive.
For O=C(CNC(=O)c1ccc(S(=O)(=O)N2CCCC2)cc1)N/N=C/c1ccccc1Cl the results were CSN inh inactive, IDE cell activ inactive, TPT1 inhibitor inactive, Tb MetRS inh inactive, HNF4A DNA FP inactive and IDE cell inh inactive.
For Cc1ccc2nc(N3CCN(Cc4nnnn4Cc4ccccc4)CC3)c(C#N)cc2c1 the results were CSN inh inactive, IDE cell activ inactive, TPT1 inhibitor inactive, Tb MetRS inh inactive, HNF4A DNA FP inactive, IDE cell inh 21, IDE inh confirm inactive and HEK cytotox inactive.
For CCCCc1cc(=O)oc2cc(OCC(=O)N3CCC(C(N)=O)CC3)ccc12 the results were CSN inh inactive, IDE cell activ inactive, TPT1 inhibitor inactive, Tb MetRS inh inactive, HNF4A DNA FP inactive, IDE cell inh 18, IDE inh confirm inactive and HEK cytotox inactive.
COc1ccc(CNC(=O)c2ccc(-n3ccnc3)c3ccoc23)cc1OC was read as CSN inh inactive, Tb MetRS inh inactive and HNF4A DNA FP inactive.
For CC(C)Cc1nnc(NC(=O)c2ccc(-n3cncn3)c([N+](=O)[O-])c2)s1 the results were CSN inh inactive, Tb MetRS inh inactive and HNF4A DNA FP inactive.
O=C(CN1CCN(CC(=O)Nc2ccccc2Cl)CC1)Nc1ccc(F)c(F)c1 was read as CSN inh inactive, IDE cell activ inactive, TPT1 inhibitor inactive, Tb MetRS inh inactive, HNF4A DNA FP inactive and IDE cell inh inactive.
For CCc1c(O)nc(SCC(=O)Nc2ccccc2)n(-c2ccccc2)c1=O the results were CSN inh inactive, IDE cell activ inactive, TPT1 inhibitor inactive, Tb MetRS inh inactive, HNF4A DNA FP inactive and IDE cell inh inactive.
O=C(Nc1ccc2oc(-c3ccccc3)nc2c1)c1ccc2c(c1)OCCO2 was read as CSN inh inactive, IDE cell activ inactive, TPT1 inhibitor inactive, Tb MetRS inh inactive, HNF4A DNA FP inactive, IDE cell inh 19, IDE inh confirm inactive and HEK cytotox 23.
For COc1ccc(S(=O)(=O)N2CCN(C(=O)CC3CC4CCC3C4)CC2)cc1 (stereo not given) the results were CSN inh inactive, IDE cell activ inactive, Tb MetRS inh inactive, HNF4A DNA FP inactive and IDE cell inh inactive.
O=C(N/N=C/c1ccc(O)cc1O)c1ccc(CN2C(=O)c3cccc4cccc2c34)cc1 was read as CSN inh inactive, IDE cell activ inactive, TPT1 inhibitor inactive, Tb MetRS inh inactive, HNF4A DNA FP inactive, IDE cell inh 26, IDE inh confirm inactive and HEK cytotox 98.
For CCc1nc2ccc(C(=O)NCCc3c[nH]c4ccccc34)cn2c1N(C)Cc1ccc(N(C)C)cc1 the results were CSN inh inactive, Tb MetRS inh inactive and HNF4A DNA FP inactive.
CCCCNC(=O)/C=C1\Sc2ccccc2NC1=O was read as CSN inh inactive, IDE cell activ inactive, TPT1 inhibitor inactive, Tb MetRS inh inactive, HNF4A DNA FP inactive and IDE cell inh inactive.
Screening O=C(CNC(=O)c1sc2ccccc2c1Cl)NCc1cccnc1 returned CSN inh inactive, IDE cell activ inactive, TPT1 inhibitor inactive, Tb MetRS inh inactive, HNF4A DNA FP inactive, IDE cell inh 18.8, IDE inh confirm inactive and HEK cytotox inactive.
`N#Cc1ccc(CC(C(=O)O)N2Cc3ccccc3C2=O)cc1` (stereo not given) gave CSN inh inactive, IDE cell activ inactive, TPT1 inhibitor inactive, Tb MetRS inh inactive, HNF4A DNA FP inactive and IDE cell inh inactive.
For COc1ccccc1-c1nnc(Sc2nc([N+](=O)[O-])nn2C)o1 the results were CSN inh inactive, IDE cell activ inactive, TPT1 inhibitor inactive, Tb MetRS inh inactive, HNF4A DNA FP inactive and IDE cell inh inactive.
Screening O=C(COC(=O)c1cccnc1Cl)Nc1nc(-c2ccccc2)cs1 returned CSN inh inactive, IDE cell activ inactive, TPT1 inhibitor inactive, Tb MetRS inh inactive, HNF4A DNA FP inactive, IDE cell inh 26.1, IDE inh confirm inactive and HEK cytotox inactive.
`CC(=O)NC12CC3CC(C1)CC(C(=O)N1CCN(S(=O)(=O)c4ccccc4C#N)CC1)(C3)C2` gave CSN inh inactive, IDE cell activ inactive, Tb MetRS inh inactive and HNF4A DNA FP inactive.
For O=C(NNC(=O)c1ccc(Cl)cc1Cl)c1csc(-c2cccnc2)n1 the results were CSN inh inactive, IDE cell activ inactive, TPT1 inhibitor inactive, Tb MetRS inh inactive, HNF4A DNA FP inactive, IDE cell inh 21, IDE inh confirm inactive and HEK cytotox inactive.
CCOC(=O)c1c(/N=C/N(C)C)sc(/C=N/Nc2ccccc2)c1-c1ccccc1 was read as CSN inh inactive, IDE cell activ inactive, TPT1 inhibitor inactive, Tb MetRS inh inactive, HNF4A DNA FP inactive and IDE cell inh inactive.
Screening C=CCn1c(O)c(C=Nc2ccccc2)sc1=S returned CSN inh inactive, IDE cell activ inactive, TPT1 inhibitor inactive, Tb MetRS inh inactive, HNF4A DNA FP inactive and IDE cell inh inactive.
Cc1ccc(C(=O)Nc2c(-c3ccc(Cl)cc3)[nH][nH]c2=O)cc1 was read as CSN inh inactive, Tb MetRS inh inactive and HNF4A DNA FP inactive.
`COc1cc(/C=C2\C(=O)N(C)C(=S)N2C)ccc1O` gave CSN inh inactive, IDE cell activ inactive, TPT1 inhibitor inactive, Tb MetRS inh inactive, HNF4A DNA FP inactive, IDE cell inh 19, IDE inh confirm 31 and HEK cytotox inactive.
Screening O=C(NCCC1=CCCCC1)C1CCC(CNc2c(N3CCCCC3)c(=O)c2=O)CC1 (stereo not given) returned CSN inh inactive, IDE cell activ inactive, TPT1 inhibitor inactive, Tb MetRS inh inactive, HNF4A DNA FP inactive and IDE cell inh inactive.
For Cc1noc(C)c1COC(=O)Cc1ccc(Cl)cc1 the results were CSN inh inactive, IDE cell activ inactive, TPT1 inhibitor inactive, Tb MetRS inh inactive, HNF4A DNA FP inactive and IDE cell inh inactive.
